For four molecules, IC50 results are on record in ChEMBL document CHEMBL1150119, “Cytotoxic germacranolides from Inula verbascifolia subsp. methanea” (J Nat Prod, 2002).

In brackets after ≈: the same amount, converted by molar mass.

Common to all, as to format: functional, cell-based
The test system of one test is HT-29. Description: Cytotoxicity against human HT-29 cells after 48 hrs by MTT assay. Conditions: HT-29, 48 h. In outline:
(§1)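 Adherent human tumor cells kept in DMEM with 10% FBS, penicillin and streptomycin, at 37 °C under 5% CO₂ and 85% humidity, and subcultured with trypsin-EDTA. Cells were seeded at 5000/well and compounds in DMSO were added 24 h later. After 48 h, medium was swapped for MTT (1 mg/mL final, serum-free phenol-red-free RPMI) for 4 h. Formazan was dissolved in 2-propanol and read at 550 nm against 690 nm reference.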

The subject of the next test is HCT-116. Description: Cytotoxicity against human HCT116 cells after 48 hrs by MTT assay. The note with it: HCT-116, 48 h. In outline:
as §1

Test [1] is described as follows: Cytotoxicity against human HRT18 cells after 48 hrs by MTT assay. The note with it: HRT-18, 48 h. The essentials:
as §1
For orientation: Tetrazolium assays rely on reduction of a dye to a coloured formazan, in cell work by metabolically active cells.

The subject of the next test is MCF7. The test is described as follows: Cytotoxicity against human MCF7 cells expressing estrogen receptor after 48 hrs by MTT assay. Conditions: MCF7, 48 h. The essentials:
as §1

The test system of another test is LNCaP. The test is described as follows: Cytotoxicity against human LNCAP cells expressing androgen receptor after 48 hrs by MTT assay. The essentials:
as §1

Another test concerns PC-3. Description: Cytotoxicity against human PC3 cells after 48 hrs by MTT assay. Conditions: PC-3, 48 h. The essentials:
as §1

By IC50 is commonly meant the concentration that gives 50% inhibition. Read a low IC50 as inhibition by little substance. Take `C=C1C(=O)O[C@@H]2[C@H]3O[C@]3(C)CC/C=C(\C)[C@@H](OC(=O)C(C)C(C)O)C[C@@H]12` (some centres undefined): the IC50 is 11.7 µg/mL (≈ 32.1 µM) in the test on HT-29; 0.39 µg/mL (≈ 1.07 µM) with HCT-116; 13.4 µg/mL (≈ 36.8 µM) in test [1]; more than 40 µg/mL in the test with MCF7; 25.4 µg/mL (≈ 69.7 µM) in the test with LNCaP; 11.3 µg/mL (≈ 31 µM) in the test with PC-3.
Regarding `C=C1C(=O)O[C@@H]2[C@H]3O[C@]3(C)CC/C=C(\C)[C@@H](OC(=O)CC(C)(O)CC)C[C@@H]12` (some centres undefined), the IC50 with HT-29 was 11.7 µg/mL (≈ 30.9 µM); in the test on HCT-116 it was 7.1 µg/mL (≈ 18.8 µM); in test [1], 8.75 µg/mL (≈ 23.1 µM); in the test on MCF7, more than 40 µg/mL; in the test on LNCaP, 30.2 µg/mL (≈ 79.8 µM); in the test on PC-3, 15.7 µg/mL (≈ 41.5 µM).
In the case of `COc1cccc2c1C(=O)c1c(O)c3c(c(O)c1C2=O)C[C@@](O)(C(C)=O)C[C@@H]3O[C@H]1C[C@H](N)[C@H](O)[C@H](C)O1.Cl` [DAUNORUBICIN HYDROCHLORIDE], the concentration for half-maximal inhibition (IC50) in the test on HT-29 is 0.072 µg/mL; in the test on HCT-116, 0.28 µg/mL; in test [1], 0.11 µg/mL; in the test on MCF7, 0.12 µg/mL; in the test on LNCaP, 0.011 µg/mL; with PC-3 it was 0.23 µg/mL.
As to `C=C1C(=O)O[C@@H]2[C@H]3O[C@]3(C)CC/C=C(\C)[C@@H](OC(=O)CC(C)(C)O)C[C@@H]12`, the IC50 is 17.5 µg/mL (≈ 48 µM) with HT-29; 14.1 µg/mL (≈ 38.7 µM) with HCT-116; 14.9 µg/mL (≈ 40.9 µM) in test [1]; more than 40 µg/mL in the test on MCF7; 34.2 µg/mL (≈ 93.8 µM) with LNCaP; 18.2 µg/mL (≈ 49.9 µM) in the test on PC-3.
